From ChEMBL document CHEMBL1157912, “Impact of nature and length of linker incorporated in agonists on toll-like receptor 9-mediated immune responses” (J Med Chem, 2010)

What was measured:
[1] = biological target: T1, Toll-like receptor 9 (Mus musculus) (UniProt Q9EQU3); assay: Activation of mouse TLR9 expressed in HEK293 cells assessed as induction of NF-kappaB activity after 18 hrs by SEAP assay; format: cell-based
T1 sequence (whole entry): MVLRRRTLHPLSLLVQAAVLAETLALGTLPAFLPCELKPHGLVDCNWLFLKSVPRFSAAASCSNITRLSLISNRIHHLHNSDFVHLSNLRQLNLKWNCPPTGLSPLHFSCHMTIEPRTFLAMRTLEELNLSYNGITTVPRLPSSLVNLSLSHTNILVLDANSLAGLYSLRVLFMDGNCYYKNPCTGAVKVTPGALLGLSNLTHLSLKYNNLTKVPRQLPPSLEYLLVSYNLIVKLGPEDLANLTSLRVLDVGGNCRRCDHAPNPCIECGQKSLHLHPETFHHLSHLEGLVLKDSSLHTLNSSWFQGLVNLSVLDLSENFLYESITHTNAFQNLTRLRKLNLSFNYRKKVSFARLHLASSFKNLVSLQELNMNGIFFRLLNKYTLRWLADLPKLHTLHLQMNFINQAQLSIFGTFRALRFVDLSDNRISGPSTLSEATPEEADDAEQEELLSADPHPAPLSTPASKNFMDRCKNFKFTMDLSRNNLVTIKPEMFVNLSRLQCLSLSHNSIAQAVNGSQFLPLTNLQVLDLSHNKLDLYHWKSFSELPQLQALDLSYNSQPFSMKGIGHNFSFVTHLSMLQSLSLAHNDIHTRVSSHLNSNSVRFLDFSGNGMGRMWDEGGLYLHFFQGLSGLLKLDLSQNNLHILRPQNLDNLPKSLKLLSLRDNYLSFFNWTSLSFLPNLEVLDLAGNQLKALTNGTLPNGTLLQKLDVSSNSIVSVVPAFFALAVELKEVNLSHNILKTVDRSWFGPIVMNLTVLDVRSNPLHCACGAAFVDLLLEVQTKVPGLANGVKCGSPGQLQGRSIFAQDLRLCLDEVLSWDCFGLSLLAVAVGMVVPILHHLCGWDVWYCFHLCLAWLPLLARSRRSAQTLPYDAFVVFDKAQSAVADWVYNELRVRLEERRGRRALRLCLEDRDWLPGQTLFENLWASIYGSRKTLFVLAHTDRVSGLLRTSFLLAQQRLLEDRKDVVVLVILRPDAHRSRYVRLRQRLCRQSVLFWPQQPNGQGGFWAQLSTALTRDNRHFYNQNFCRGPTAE
Method in brief: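 HEK293 cells stably expressing mouse TLR9 were grown in DMEM with 10% heat-inactivated FBS. At 80% confluence they were transiently transfected with a SEAP reporter plasmid (100 ng/well, lipofectamine) for 6 h. Medium was then replaced and agonists were added for 18 h. Supernatant SEAP was read with QuantiBlue substrate at 620-645 nm. Results are expressed as fold NF-κB activity over PBS control.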

[2] = biological target: T1, Toll-like receptor 9 (Mus musculus); assay: Induction of TLR9-mediated IL12 production in C57BL/6 mouse spleen cells after 24 hrs by ELISA; format: cell-based
Method in brief: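 C57BL/6 mouse spleen cells were cultured with agonists at 0.1, 0.3, 1, 3 and 10 μg/mL for 24 h. Secreted IL-12 and IL-6 in the supernatants were measured by ELISA. Values are averages of triplicate wells from one representative of at least two independent experiments.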

[3] = biological target: T2, Toll-like receptor 9 (Homo sapiens) (UniProt Q9NR96); assay: Induction of TLR9-mediated immune stimulation in human PBMC assessed as IL2R production at 10 ug/ml after 24 hrs by luminex multiplex assay (RVb = 0.02 +/- 0.01 ng/ml)
T2 sequence (whole entry): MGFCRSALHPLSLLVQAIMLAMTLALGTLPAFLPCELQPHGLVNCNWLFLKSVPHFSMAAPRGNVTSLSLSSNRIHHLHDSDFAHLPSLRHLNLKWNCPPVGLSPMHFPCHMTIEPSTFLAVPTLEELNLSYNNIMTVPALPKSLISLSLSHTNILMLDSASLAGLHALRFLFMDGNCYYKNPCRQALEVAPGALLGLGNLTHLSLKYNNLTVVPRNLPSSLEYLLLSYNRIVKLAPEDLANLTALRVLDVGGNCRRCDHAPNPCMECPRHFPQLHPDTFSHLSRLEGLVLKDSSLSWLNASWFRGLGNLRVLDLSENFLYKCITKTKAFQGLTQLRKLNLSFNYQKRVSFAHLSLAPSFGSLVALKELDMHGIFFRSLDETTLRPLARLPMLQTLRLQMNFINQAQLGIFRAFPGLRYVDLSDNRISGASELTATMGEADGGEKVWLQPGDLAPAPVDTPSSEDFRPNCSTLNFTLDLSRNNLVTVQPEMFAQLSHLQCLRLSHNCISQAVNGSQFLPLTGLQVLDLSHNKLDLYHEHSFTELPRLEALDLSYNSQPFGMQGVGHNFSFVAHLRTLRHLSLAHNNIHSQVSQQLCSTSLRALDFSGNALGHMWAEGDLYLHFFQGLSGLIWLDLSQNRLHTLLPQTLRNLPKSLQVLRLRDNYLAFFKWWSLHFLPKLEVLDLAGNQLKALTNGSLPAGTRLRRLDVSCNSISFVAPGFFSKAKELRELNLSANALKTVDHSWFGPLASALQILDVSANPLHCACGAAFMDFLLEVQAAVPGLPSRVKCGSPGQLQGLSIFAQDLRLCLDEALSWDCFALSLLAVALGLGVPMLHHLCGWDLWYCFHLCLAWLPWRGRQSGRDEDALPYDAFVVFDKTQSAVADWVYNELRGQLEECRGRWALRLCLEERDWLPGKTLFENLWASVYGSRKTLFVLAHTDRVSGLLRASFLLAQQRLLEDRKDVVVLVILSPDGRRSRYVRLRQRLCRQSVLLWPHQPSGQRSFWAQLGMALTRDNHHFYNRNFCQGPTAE

[4] = biological target: T2, Toll-like receptor 9 (Homo sapiens); assay: Induction of TLR9-mediated immune stimulation in human PBMC assessed as IL6 production at 2 ug/ml after 24 hrs by luminex multiplex assay (RVb = 0.01 ng/ml)
[5] = biological target: T2, Toll-like receptor 9 (Homo sapiens); assay: Induction of TLR9-mediated immune stimulation in human PBMC assessed as IL12 production at 2 ug/ml after 24 hrs by luminex multiplex assay (RVb = 0.00 ng/ml)
[6] = biological target: T2, Toll-like receptor 9 (Homo sapiens); assay: Induction of TLR9-mediated immune stimulation in human PBMC assessed as MIP1alpha production at 2 ug/ml after 24 hrs by luminex multiplex assay (RVb = 0.01 ng/ml)
[7] = biological target: T2, Toll-like receptor 9 (Homo sapiens); assay: Induction of TLR9-mediated immune stimulation in human PBMC assessed as MIP1beta production at 10 ug/ml after 24 hrs by luminex multiplex assay (RVb = 0.03 +/- 0.02 ng/ml)
[8] = biological target: T2, Toll-like receptor 9 (Homo sapiens); assay: Induction of TLR9-mediated immune stimulation in human PBMC assessed as RANTES production at 2 ug/ml after 24 hrs by luminex multiplex assay (RVb = 0.05 +/- 0.04 ng/ml)
[9] = biological target: T2, Toll-like receptor 9 (Homo sapiens); assay: Induction of TLR9-mediated immune stimulation in human PBMC assessed as RANTES production at 10 ug/ml after 24 hrs by luminex multiplex assay (RVb = 0.05 +/- 0.04 ng/ml)

Row | Activity [1] | Activity [2] | Activity [3] [ng/mL] | Activity [4] [ng/mL] | Activity [5] [ng/mL] | Activity [6] [ng/mL] | Activity [7] [ng/mL] | Activity [8] [ng/mL] | Activity [9] [ng/mL] | SMILES
1 | Dose-dependent effect | Dose-dependent effect | 0.29 | 0.3 | 0.12 | 0.05 | 2.45 | 0.5 | 2.26 | Cc1cn([C@H]2C[C@H](O[C@@H]3C[C@@H](O)C[C@@H](OP(=O)(S)O[C@H]4C[C@H](n5cc(C)c(=O)[nH]c5=O)O[C@@H]4COP(=O)(S)O[C@H]4[C@@H](O)[C@H](n5ccc(N)nc5=O)O[C@@H]4COP(=O)(S)O[C@H]4C[C@H](n5cc(C)c(=O)[nH]c5=O)O[C@@H]4COP(=O)(S)O[C@H]4C[C@H](n5cc(C)c(=O)[nH]c5=O)O[C@@H]4COP(=O)(S)O[C@H]4C[C@H](n5ccc6c(=O)[nH]c(N)nc65)O[C@@H]4COP(=O)(S)O[C@H]4[C@@H](O)[C@H](n5ccc(N)nc5=O)O[C@@H]4COP(=O)(S)O[C@H]4C[C@H](n5cc(C)c(=O)[nH]c5=O)O[C@@H]4COP(=O)(S)O[C@H]4[C@@H](O)[C@H](n5cnc6c(=O)[nH]c(N)nc65)O[C@@H]4COP(=O)(S)O[C@H]4C[C@H](n5cc(C)c(=O)[nH]c5=O)O[C@@H]4COP(=O)(S)O[C@H]4[C@@H](O)[C@H](n5ccc(N)nc5=O)O[C@@H]4COP(=O)(S)O[C@H]4C[C@H](n5cc(C)c(=O)[nH]c5=O)O[C@@H]4CO)C3)[C@@H](COP(=O)(S)O[C@H]3[C@@H](O)[C@H](n4ccc(N)nc4=O)O[C@@H]3COP(=O)(S)O[C@H]3C[C@H](n4cc(C)c(=O)[nH]c4=O)O[C@@H]3COP(=O)(S)O[C@H]3C[C@H](n4cc(C)c(=O)[nH]c4=O)O[C@@H]3COP(=O)(S)O[C@H]3C[C@H](n4ccc5c(=O)[nH]c(N)nc54)O[C@@H]3COP(=O)(S)O[C@H]3[C@@H](O)[C@H](n4ccc(N)nc4=O)O[C@@H]3COP(=O)(S)O[C@H]3C[C@H](n4cc(C)c(=O)[nH]c4=O)O[C@@H]3COP(=O)(S)O[C@H]3[C@@H](O)[C@H](n4cnc5c(=O)[nH]c(N)nc54)O[C@@H]3COP(=O)(S)O[C@H]3C[C@H](n4cc(C)c(=O)[nH]c4=O)O[C@@H]3COP(=O)(S)O[C@H]3[C@@H](O)[C@H](n4ccc(N)nc4=O)O[C@@H]3COP(=O)(S)O[C@H]3C[C@H](n4cc(C)c(=O)[nH]c4=O)O[C@@H]3CO)O2)c(=O)[nH]c1=O (stereo partly drawn)
2 | Dose-dependent effect | Dose-dependent effect | 0.21 | 0.16 | 0.12 | 0.05 | 0.9 | 1.57 | 1.32 | Cc1cn([C@H]2C[C@H](OCCOCCOCCOCCOCCOCCOP(=O)(S)O[C@H]3C[C@H](n4cc(C)c(=O)[nH]c4=O)O[C@@H]3COP(=O)(S)O[C@H]3[C@@H](O)[C@H](n4ccc(N)nc4=O)O[C@@H]3COP(=O)(S)O[C@H]3C[C@H](n4cc(C)c(=O)[nH]c4=O)O[C@@H]3COP(=O)(S)O[C@H]3C[C@H](n4cc(C)c(=O)[nH]c4=O)O[C@@H]3COP(=O)(S)O[C@H]3C[C@H](n4ccc5c(=O)[nH]c(N)nc54)O[C@@H]3COP(=O)(S)O[C@H]3[C@@H](O)[C@H](n4ccc(N)nc4=O)O[C@@H]3COP(=O)(S)O[C@H]3C[C@H](n4cc(C)c(=O)[nH]c4=O)O[C@@H]3COP(=O)(S)O[C@H]3[C@@H](O)[C@H](n4cnc5c(=O)[nH]c(N)nc54)O[C@@H]3COP(=O)(S)O[C@H]3C[C@H](n4cc(C)c(=O)[nH]c4=O)O[C@@H]3COP(=O)(S)O[C@H]3[C@@H](O)[C@H](n4ccc(N)nc4=O)O[C@@H]3COP(=O)(S)O[C@H]3C[C@H](n4cc(C)c(=O)[nH]c4=O)O[C@@H]3CO)[C@@H](COP(=O)(S)O[C@H]3[C@@H](O)[C@H](n4ccc(N)nc4=O)O[C@@H]3COP(=O)(S)O[C@H]3C[C@H](n4cc(C)c(=O)[nH]c4=O)O[C@@H]3COP(=O)(S)O[C@H]3C[C@H](n4cc(C)c(=O)[nH]c4=O)O[C@@H]3COP(=O)(S)O[C@H]3C[C@H](n4ccc5c(=O)[nH]c(N)nc54)O[C@@H]3COP(=O)(S)O[C@H]3[C@@H](O)[C@H](n4ccc(N)nc4=O)O[C@@H]3COP(=O)(S)O[C@H]3C[C@H](n4cc(C)c(=O)[nH]c4=O)O[C@@H]3COP(=O)(S)O[C@H]3[C@@H](O)[C@H](n4cnc5c(=O)[nH]c(N)nc54)O[C@@H]3COP(=O)(S)O[C@H]3C[C@H](n4cc(C)c(=O)[nH]c4=O)O[C@@H]3COP(=O)(S)O[C@H]3[C@@H](O)[C@H](n4ccc(N)nc4=O)O[C@@H]3COP(=O)(S)O[C@H]3C[C@H](n4cc(C)c(=O)[nH]c4=O)O[C@@H]3CO)O2)c(=O)[nH]c1=O (stereo partly drawn)
